Source: ChEMBL document CHEMBL4007382 (Eur J Med Chem, 2017)

Tests used:
Mus musculus [1] = assay: Cardiotoxicity in Kunming mouse assessed as change in heart rate at 20 mg/kg, ip measured after 11 mins by electrocardiogram (reference value: -35.4 +/- 11.4); assay type: toxicity, organism-based; settings: in vivo
Mus musculus [2] = assay: Cardiotoxicity in Kunming mouse assessed as change in heart rate at 20 mg/kg, ip measured after 32 mins by electrocardiogram (reference value: -43.48 +/- 20.81); assay type: toxicity, organism-based; settings: in vivo
Cholinesterase [3] = molecular target: Cholinesterase (Homo sapiens, UniProt P06276); assay: Irreversible inhibition of human plasma BuChE assessed as second order carbamylation rate constant using S-butyrylthiocholine iodide as substrate preincubated up to 45 mins followed by substrate addition measured after 5 mins
Outline: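 Diluted human plasma BChE was preincubated for 1–45 min with inhibitor at 5×10^-9, 1×10^-8, 2.5×10^-8 and 5×10^-8 M. Residual Ellman activity with BTCh at pH 8 was normalised to a water control. kobs came from a one-phase exponential fit; k_I1 came from the slope of kobs versus concentration.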

Mus musculus [4] = assay: Cardiotoxicity in Kunming mouse assessed as change in heart rate at 20 mg/kg, ip measured after 10 mins by electrocardiogram (reference value: -34.85 +/- 19.78); assay type: toxicity, organism-based; settings: in vivo
Mus musculus [5] = assay: Cardiotoxicity in Kunming mouse assessed as change in heart rate at 20 mg/kg, ip measured after 8 mins by electrocardiogram (reference value: -27.98 +/- 16.02); assay type: toxicity, organism-based; settings: in vivo
Mus musculus [6] = assay: Cardiotoxicity in Kunming mouse assessed as change in heart rate at 20 mg/kg, ip measured after 23 mins by electrocardiogram (reference value: -44.9 +/- 14.57); assay type: toxicity, organism-based; settings: in vivo
Mus musculus [7] = assay: Cardiotoxicity in Kunming mouse assessed as change in heart rate at 20 mg/kg, ip measured after 24 mins by electrocardiogram (reference value: -44.48 +/- 12.38); assay type: toxicity, organism-based; settings: in vivo, 0.4 h
Mus musculus [8] = assay: Cardiotoxicity in Kunming mouse assessed as change in heart rate at 20 mg/kg, ip measured after 19 mins by electrocardiogram (reference value: -38.67 +/- 13.91); assay type: toxicity, organism-based; settings: in vivo
Mus musculus [9] = assay: Cardiotoxicity in Kunming mouse assessed as change in heart rate at 20 mg/kg, ip measured after 15 mins by electrocardiogram (reference value: -35.14 +/- 24.5); assay type: toxicity, organism-based; settings: in vivo, 0.25 h
Mus musculus [10] = assay: Cardiotoxicity in Kunming mouse assessed as change in heart rate at 20 mg/kg, ip measured after 34 mins by electrocardiogram (reference value: -35 +/- 23.88); assay type: toxicity, organism-based; settings: in vivo
Mus musculus [11] = assay: Cardiotoxicity in Kunming mouse assessed as change in heart rate at 20 mg/kg, ip measured after 28 mins by electrocardiogram (reference value: -49.06 +/- 20.71); assay type: toxicity, organism-based; settings: in vivo
Mus musculus [12] = assay: Cardiotoxicity in Kunming mouse assessed as change in heart rate at 20 mg/kg, ip measured after 4 mins by electrocardiogram (reference value: -13.79 +/- 13.4); assay type: toxicity, organism-based; settings: in vivo
Mus musculus [13] = assay: Cardiotoxicity in Kunming mouse assessed as change in heart rate at 20 mg/kg, ip measured after 22 mins by electrocardiogram (reference value: -41.94 +/- 12.51); assay type: toxicity, organism-based; settings: in vivo
Cholinesterase [14] = molecular target: T1, Cholinesterase (Equus caballus, UniProt P81908); assay: Irreversible inhibition of equine serum BuChE assessed as second order carbamylation rate constant using S-butyrylthiocholine iodide as substrate preincubated up to 45 mins followed by substrate addition measured after 5 mins
Outline: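 Equine BChE, pH 8, 37°C, was preincubated for 1, 2, 4, 8, 15, 30 and 45 min with inhibitor at 1×10^-7 to 5×10^-6 M (seven levels). Residual activity was read by Ellman with BTCh and normalised to a water control at each time. kobs came from a one-phase exponential decay fit; k_I1 came from the linear kobs versus concentration relation.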

Mus musculus [15] = assay: Cardiotoxicity in Kunming mouse assessed as change in heart rate at 20 mg/kg, ip measured after 14 mins by electrocardiogram (reference value: -38.12 +/- 19.53); assay type: toxicity, organism-based; settings: in vivo
Mus musculus [16] = assay: Cardiotoxicity in Kunming mouse assessed as change in heart rate at 20 mg/kg, ip measured after 18 mins by electrocardiogram (reference value: -37.61 +/- 15); assay type: toxicity, organism-based; settings: in vivo, 0.3 h
Mus musculus [17] = assay: Cardiotoxicity in Kunming mouse assessed as change in heart rate at 20 mg/kg, ip measured after 6 mins by electrocardiogram (reference value: -19.47 +/- 22.55); assay type: toxicity, organism-based; settings: in vivo, 0.1 h
Mus musculus [18] = assay: Cardiotoxicity in Kunming mouse assessed as change in heart rate at 20 mg/kg, ip measured after 1 mins by electrocardiogram (reference value: -4.04 +/- 7.52); assay type: toxicity, organism-based; settings: in vivo
Mus musculus [19] = assay: Cardiotoxicity in Kunming mouse assessed as change in heart rate at 20 mg/kg, ip measured after 27 mins by electrocardiogram (reference value: -44.4 +/- 23.19); assay type: toxicity, organism-based; settings: in vivo, 0.45 h
Mus musculus [20] = assay: Cardiotoxicity in Kunming mouse assessed as change in heart rate at 20 mg/kg, ip measured after 21 mins by electrocardiogram (reference value: -40.23 +/- 16.21); assay type: toxicity, organism-based; settings: in vivo, 0.35 h
Mus musculus [21] = assay: Cardiotoxicity in Kunming mouse assessed as change in heart rate at 20 mg/kg, ip measured after 12 mins by electrocardiogram (reference value: -40.39 +/- 20.17); assay type: toxicity, organism-based; settings: in vivo, 0.2 h
Mus musculus [22] = assay: Cardiotoxicity in Kunming mouse assessed as change in heart rate at 20 mg/kg, ip measured after 7 mins by electrocardiogram (reference value: -25.9 +/- 22.08); assay type: toxicity, organism-based; settings: in vivo
Mus musculus [23] = assay: Cardiotoxicity in Kunming mouse assessed as change in heart rate at 20 mg/kg, ip measured after 13 mins by electrocardiogram (reference value: -37.85 +/- 14.54); assay type: toxicity, organism-based; settings: in vivo
Mus musculus [24] = assay: Cardiotoxicity in Kunming mouse assessed as change in heart rate at 20 mg/kg, ip measured after 17 mins by electrocardiogram (reference value: -38.32 +/- 10.76); assay type: toxicity, organism-based; settings: in vivo
Acetylcholinesterase = Acetylcholinesterase (Electrophorus electricus, UniProt O42275); assay: Inhibition of electric eel AChE using S-acetylthiocholine iodide as substrate preincubated for 60 mins followed by substrate addition measured after 5 mins by Ellman's method
Cholinesterase [25] = molecular target: T1, Cholinesterase; assay: Inhibition of equine serum BuChE using S-butyrylthiocholine iodide as substrate preincubated for 60 mins followed by substrate addition measured after 5 mins by Ellman's method
Outline: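 Equine serum BChE (0.1 U/mL) in 100 mM sodium phosphate, pH 8, was preincubated at 37°C for 60 min with seven inhibitor concentrations (top 1×10^-5 M; stocks in acetonitrile:water 1:9). Added mix contained BTCh 2.5 mM and DTNB 3.4 mM. A412 was read for 5 min at 37°C, with enzyme-free blank subtracted. Triplicates.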

Mus musculus [26] = assay: Cardiotoxicity in Kunming mouse assessed as change in heart rate at 20 mg/kg, ip measured after 33 mins by electrocardiogram (reference value: -39.12 +/- 24.73); assay type: toxicity, organism-based; settings: in vivo, 0.55 h
Mus musculus [27] = assay: Cardiotoxicity in Kunming mouse assessed as change in heart rate at 20 mg/kg, ip measured after 3 mins by electrocardiogram (reference value: -14.4 +/- 19.94); assay type: toxicity, organism-based; settings: in vivo, 0.05 h
Mus musculus [28] = assay: Cardiotoxicity in Kunming mouse assessed as change in heart rate at 20 mg/kg, ip measured after 31 mins by electrocardiogram (reference value: -42.8 +/- 29.79); assay type: toxicity, organism-based; settings: in vivo

T1 sequence (P81908 whole entry): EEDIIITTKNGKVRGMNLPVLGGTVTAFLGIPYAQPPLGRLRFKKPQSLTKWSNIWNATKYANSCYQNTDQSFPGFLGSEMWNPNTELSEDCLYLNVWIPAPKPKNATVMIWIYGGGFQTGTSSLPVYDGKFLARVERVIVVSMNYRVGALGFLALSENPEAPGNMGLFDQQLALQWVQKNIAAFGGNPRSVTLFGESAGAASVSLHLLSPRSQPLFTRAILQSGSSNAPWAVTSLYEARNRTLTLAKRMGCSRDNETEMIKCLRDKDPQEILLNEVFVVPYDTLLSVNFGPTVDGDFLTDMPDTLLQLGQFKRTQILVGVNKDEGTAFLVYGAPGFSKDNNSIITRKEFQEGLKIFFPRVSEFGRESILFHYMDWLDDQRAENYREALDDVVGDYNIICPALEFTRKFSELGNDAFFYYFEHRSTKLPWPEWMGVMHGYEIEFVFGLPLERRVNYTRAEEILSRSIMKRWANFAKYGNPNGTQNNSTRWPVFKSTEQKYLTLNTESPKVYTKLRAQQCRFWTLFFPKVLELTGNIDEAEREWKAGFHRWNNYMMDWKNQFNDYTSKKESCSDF
Sequence of Cholinesterase (Homo sapiens, UniProt P06276) (P06276 whole entry): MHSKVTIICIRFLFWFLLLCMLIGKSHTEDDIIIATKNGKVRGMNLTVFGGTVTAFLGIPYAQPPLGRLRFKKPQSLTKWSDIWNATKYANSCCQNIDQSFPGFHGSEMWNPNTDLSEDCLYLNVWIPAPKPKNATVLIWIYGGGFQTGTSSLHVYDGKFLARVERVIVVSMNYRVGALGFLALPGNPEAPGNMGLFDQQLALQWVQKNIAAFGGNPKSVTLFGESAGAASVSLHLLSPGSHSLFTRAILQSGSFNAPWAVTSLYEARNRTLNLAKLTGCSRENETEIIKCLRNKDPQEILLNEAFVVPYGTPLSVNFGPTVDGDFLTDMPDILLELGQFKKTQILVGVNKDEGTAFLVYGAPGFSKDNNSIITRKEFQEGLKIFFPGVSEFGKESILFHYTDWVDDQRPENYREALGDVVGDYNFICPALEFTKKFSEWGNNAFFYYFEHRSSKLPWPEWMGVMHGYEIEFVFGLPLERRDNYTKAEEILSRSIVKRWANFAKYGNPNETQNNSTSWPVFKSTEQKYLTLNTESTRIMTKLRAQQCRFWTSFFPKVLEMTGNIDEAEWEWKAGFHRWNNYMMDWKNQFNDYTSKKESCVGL
Sequence of Acetylcholinesterase (O42275 whole entry): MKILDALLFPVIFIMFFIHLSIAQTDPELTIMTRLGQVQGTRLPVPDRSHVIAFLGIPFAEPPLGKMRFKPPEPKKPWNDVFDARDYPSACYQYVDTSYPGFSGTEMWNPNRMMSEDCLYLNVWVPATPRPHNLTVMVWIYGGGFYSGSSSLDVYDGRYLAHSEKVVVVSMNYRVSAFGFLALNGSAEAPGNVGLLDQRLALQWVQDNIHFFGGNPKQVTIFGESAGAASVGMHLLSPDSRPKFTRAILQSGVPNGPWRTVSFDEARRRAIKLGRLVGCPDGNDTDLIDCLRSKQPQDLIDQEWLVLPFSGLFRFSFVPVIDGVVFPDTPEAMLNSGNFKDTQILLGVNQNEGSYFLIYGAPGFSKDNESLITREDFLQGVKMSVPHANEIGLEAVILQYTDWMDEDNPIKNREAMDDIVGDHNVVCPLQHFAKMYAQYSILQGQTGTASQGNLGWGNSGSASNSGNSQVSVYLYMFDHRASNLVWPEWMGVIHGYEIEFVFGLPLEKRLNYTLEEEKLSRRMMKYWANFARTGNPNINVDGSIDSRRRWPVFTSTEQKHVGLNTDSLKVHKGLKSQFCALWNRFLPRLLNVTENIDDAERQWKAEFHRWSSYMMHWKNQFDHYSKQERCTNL

## CN(C)C(=O)Oc1cc(OC(=O)N(C)C)cc(C(O)CNC(C)(C)C)c1 (configuration not stated) [BAMBUTEROL]
Mus musculus [1]
  Activity: 5.19 bpm
Mus musculus [2]
  Activity: -2.09 bpm
Cholinesterase [3]
  Ki: 77.7 ×10⁵ /M/min
Mus musculus [4]
  Activity: -0.24 bpm
Mus musculus [5]
  Activity: 9.76 bpm
Mus musculus [6]
  Activity: 48.77 bpm
Mus musculus [7]
  Activity: 29.39 bpm
Mus musculus [8]
  Activity: 38.36 bpm
Mus musculus [9]
  Activity: 53.3 bpm
Mus musculus [10]
  Activity: -6.04 bpm
Mus musculus [11]
  Activity: -15.03 bpm
Mus musculus [12]
  Activity: 3.77 bpm
Mus musculus [13]
  Activity: 48.65 bpm
Cholinesterase [14]
  Ki: 1.44 ×10⁵ /M/min
Mus musculus [15]
  Activity: 39.93 bpm
Mus musculus [16]
  Activity: 32.35 bpm
Mus musculus [17]
  Activity: 16.63 bpm
Mus musculus [18]
  Activity: -2.81 bpm
Mus musculus [19]
  Activity: -1.54 bpm
Mus musculus [20]
  Activity: 32.75 bpm
Mus musculus [21]
  Activity: 15.49 bpm
Mus musculus [22]
  Activity: 16.59 bpm
Mus musculus [23]
  Activity: 15.31 bpm
Mus musculus [24]
  Activity: 45.59 bpm
Acetylcholinesterase
  IC50: > 100000 nM
Cholinesterase [25]
  IC50: 119 nM
Mus musculus [26]
  Activity: 4.05 bpm
Mus musculus [27]
  Activity: 2.1 bpm
Mus musculus [28]
  Activity: -13.49 bpm

## CCC(C)(C)NCC(O)c1cc(OC(=O)N(C)C)cc(OC(=O)N(C)C)c1.Cl (configuration not stated)
Mus musculus [1]
  Activity: -42.6 bpm
Mus musculus [2]
  Activity: -36.77 bpm
Cholinesterase [3]
  Ki: 60 ×10⁵ /M/min
Mus musculus [4]
  Activity: -40.41 bpm
Mus musculus [5]
  Activity: -32.94 bpm
Mus musculus [6]
  Activity: -41.98 bpm
Mus musculus [7]
  Activity: -42.92 bpm
Mus musculus [8]
  Activity: -41.43 bpm
Mus musculus [9]
  Activity: -49.12 bpm
Mus musculus [10]
  Activity: -37.47 bpm
Mus musculus [11]
  Activity: -37.58 bpm
Mus musculus [12]
  Activity: -26.67 bpm
Mus musculus [13]
  Activity: -41.75 bpm
Cholinesterase [14]
  Ki: 1.42 ×10⁵ /M/min
Mus musculus [15]
  Activity: -51.28 bpm
Mus musculus [16]
  Activity: -38.45 bpm
Mus musculus [17]
  Activity: -31.29 bpm
Mus musculus [18]
  Activity: -18.58 bpm
Mus musculus [19]
  Activity: -32.47 bpm
Mus musculus [20]
  Activity: -41.83 bpm
Mus musculus [21]
  Activity: -46.97 bpm
Mus musculus [22]
  Activity: -33.53 bpm
Mus musculus [23]
  Activity: -43.71 bpm
Mus musculus [24]
  Activity: -40.25 bpm
Acetylcholinesterase
  IC50: > 100000 nM
Cholinesterase [25]
  IC50: 126 nM
Mus musculus [26]
  Activity: -39.88 bpm
Mus musculus [27]
  Activity: -22.65 bpm
Mus musculus [28]
  Activity: -37.65 bpm

## CCN(C)C(=O)Oc1cc(OC(=O)N(C)CC)cc(C(O)CNC(C)(C)CC)c1.Cl (configuration not stated)
Mus musculus [1]
  Activity: -8.17 bpm
Mus musculus [2]
  Activity: -1.37 bpm
Cholinesterase [3]
  Ki: 73.3 ×10⁵ /M/min
Mus musculus [4]
  Activity: -6.25 bpm
Mus musculus [5]
  Activity: -4.23 bpm
Mus musculus [6]
  Activity: 0.52 bpm
Mus musculus [7]
  Activity: 3.13 bpm
Mus musculus [8]
  Activity: 2.88 bpm
Mus musculus [9]
  Activity: -2.32 bpm
Mus musculus [10]
  Activity: -5.5 bpm
Mus musculus [11]
  Activity: -7.52 bpm
Mus musculus [12]
  Activity: 2.55 bpm
Mus musculus [13]
  Activity: 0.05 bpm
Cholinesterase [14]
  Ki: 1.49 ×10⁵ /M/min
Mus musculus [15]
  Activity: -4.15 bpm
Mus musculus [16]
  Activity: 5.47 bpm
Mus musculus [17]
  Activity: -1.48 bpm
Mus musculus [18]
  Activity: -0.1 bpm
Mus musculus [19]
  Activity: -4.43 bpm
Mus musculus [20]
  Activity: 0.05 bpm
Mus musculus [21]
  Activity: -4.45 bpm
Mus musculus [22]
  Activity: -3.03 bpm
Mus musculus [23]
  Activity: -3.93 bpm
Mus musculus [24]
  Activity: 4.98 bpm
Acetylcholinesterase
  IC50: > 100000 nM
Cholinesterase [25]
  IC50: 116 nM
Mus musculus [26]
  Activity: -2.93 bpm
Mus musculus [27]
  Activity: 0.93 bpm
Mus musculus [28]
  Activity: 1.28 bpm
